Assay results as given in ChEMBL document CHEMBL1134629, “Synthesis and biological evaluation of s-triazine substituted polyamines as potential new anti-trypanosomal drugs” (J Med Chem, 2001).

Columns and labels:
Rattus norvegicus = species: Rattus norvegicus; experiment: Inhibitory activity against L-6 rat myoblast cells; assay type: functional, cell-based
Outline: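 Noninfected rat L-6 skeletal myoblasts seeded at 2000 cells/well in RPMI 1640 with 10% FBS and 2 mM L-glutamine; serial drug dilutions as in the T. cruzi assay, 37 °C, 5% CO2; MIC determined microscopically after 4 days.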

Adenosine transporter 1 = molecular target: T1, Adenosine transporter 1 (Trypanosoma brucei, UniProt Q9Y0I0); experiment: Ability to inhibit adenosine uptake by the P2 transporter in Trypanosoma brucei
T1 sequence (Q9Y0I0 whole entry): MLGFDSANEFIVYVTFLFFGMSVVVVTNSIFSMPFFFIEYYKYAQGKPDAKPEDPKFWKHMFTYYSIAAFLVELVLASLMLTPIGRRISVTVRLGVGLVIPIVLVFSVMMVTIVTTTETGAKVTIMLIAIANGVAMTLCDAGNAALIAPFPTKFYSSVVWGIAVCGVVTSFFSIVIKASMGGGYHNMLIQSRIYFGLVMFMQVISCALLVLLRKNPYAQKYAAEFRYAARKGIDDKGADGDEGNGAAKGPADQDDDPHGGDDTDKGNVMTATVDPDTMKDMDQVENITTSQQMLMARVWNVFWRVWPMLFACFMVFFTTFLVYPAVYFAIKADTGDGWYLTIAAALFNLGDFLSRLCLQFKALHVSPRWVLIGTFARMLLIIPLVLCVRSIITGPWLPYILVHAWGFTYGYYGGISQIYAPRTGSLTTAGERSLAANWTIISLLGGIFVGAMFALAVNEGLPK
Outline: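 T. b. brucei 427 cells (100 µL at 2 × 10⁸/mL) added to buffer with radiolabeled adenosine, 1 mM inosine to block P1 uptake, and varying inhibitor concentrations; 10 s at room temperature, then spun through 1-bromododecane oil, pellet radioactivity counted by scintillation. Apparent Ki from competitive inhibition equation; duplicate experiments.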

[1] = Inhibitory activity against Trypanosoma cruzi; assay type: functional
Outline: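 L-6 myoblasts (2000/well, RPMI 1640, 10% FBS, 2 mM L-glutamine) infected after 24 h with 5000 trypomastigotes of T. cruzi Tulahuen C2C4 carrying LacZ plus serial drug dilution; 4 days at 37 °C, 5% CO2. Intracellular amastigote growth read via CPRG/Nonidet colour at 540 nm after 2-4 h; IC50 from sigmoidal inhibition curve.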

[2] = test system: Trypanosoma brucei rhodesiense; experiment: Inhibitory activity against T.b. rhodesiense; assay type: functional, organism-based
[3] = test system: Trypanosoma brucei brucei; experiment: Inhibitory activity against Trypanosoma brucei; assay type: functional, organism-based

With `CN(C)c1nc(NCCCNCCCCCCCCCCCCNCCCN)nc(N(C)C)n1` as the compound, how does the IC50 (Rattus norvegicus) read?
Its IC50 is 14.2 µM.

And the Ki (Adenosine transporter 1)?
The Ki was 0.6 µM.

And the IC50 [1]?
The IC50 was 0.71 µM.

What about the IC50 [2] of the same compound?
The IC50 was 1.3 µM.

And the IC50 [3]?
Its IC50 is 14.7 µM.

Which results are given for `Nc1nc(N)nc(NCCCCCCCCCCCCNc2nc(N)nc(N)n2)n1`?
IC50 (Rattus norvegicus): 239 µM; IC50 [1]: 6 µM; IC50 [2]: 13 µM

What does the source list for `CNc1nc(NC)nc(NCCCNCCCCCCCCCNCCCNc2nc(NC)nc(NC)n2)n1`?
IC50 (Rattus norvegicus): 289 µM; Ki (Adenosine transporter 1): 14 µM; IC50 [1]: > 130 µM; IC50 [2]: 17 µM; IC50 [3]: 4 µM

Which IC50 (Rattus norvegicus) does the source give for `Nc1nc(N)nc(NCCCNC2CCC(NCCCNc3nc(N)nc(N)n3)CC2)n1` (centres undefined) here?
Its IC50 is 338 µM.

What about the Ki (Adenosine transporter 1) of the same compound?
Its Ki is 125 µM.

And the IC50 [1]?
Its IC50 is greater than 152 µM.

And the IC50 [2]?
The IC50 was greater than 152 µM.

And the IC50 [3]?
The IC50 was greater than 100 µM.

Which IC50 (Rattus norvegicus) does the source give for `CNc1nc(NC)nc(NCCCNCCCCCCCCCCCCNCCCN)n1` here?
The IC50 was 57.7 µM.

And the Ki (Adenosine transporter 1)?
Its Ki is 25 µM.

And the IC50 [1]?
The IC50 was 31 µM.

What about the IC50 [2] of the same compound?
Its IC50 is 0.58 µM.

What about the IC50 [3] of the same compound?
The IC50 was 20 µM.

With `CN(C)c1nc(NCCCNCCCCCCCCCCCCNCCCNc2nc(N(C)C)nc(N(C)C)n2)nc(N(C)C)n1` as the compound, how does the IC50 (Rattus norvegicus) read?
The IC50 was 6.8 µM.

And the Ki (Adenosine transporter 1)?
The Ki was 2.5 µM.

And the IC50 [1]?
Its IC50 is 0.8 µM.

What about the IC50 [2] of the same compound?
Its IC50 is 0.81 µM.

And the IC50 [3]?
The IC50 was 1.7 µM.

With `CN(C)c1nc(N)nc(CN(CCCNCCCCCCCCCNCCCN(Cc2nc(N)nc(N(C)C)n2)Cc2nc(N)nc(N(C)C)n2)Cc2nc(N)nc(N(C)C)n2)n1` as the compound, how does the IC50 (Rattus norvegicus) read?
Its IC50 is 177 µM.

And the Ki (Adenosine transporter 1)?
Its Ki is 17 µM.

And the IC50 [1]?
Its IC50 is 54.8 µM.

What about the IC50 [2] of the same compound?
The IC50 was 0.265 µM.

What about the IC50 [3] of the same compound?
The IC50 was 3 µM.

Which IC50 (Rattus norvegicus) does the source give for `Nc1nc(N)nc(NCCCNCCCCCCCCCCCCNCCCNc2nc(N)nc(N)n2)n1` here?
Its IC50 is 295 µM.

And the Ki (Adenosine transporter 1)?
The Ki was 0.5 µM.

And the IC50 [1]?
Its IC50 is greater than 13 µM.

And the IC50 [2]?
The IC50 was 16 µM.

And the IC50 [3]?
The IC50 was greater than 100 µM.

Which IC50 (Rattus norvegicus) does the source give for `CN(C)c1nc(N)nc(NCCCNCCCCCCCCCCCCNCCCN)n1` here?
The IC50 was 39.9 µM.

And the Ki (Adenosine transporter 1)?
Its Ki is 1 µM.

And the IC50 [1]?
Its IC50 is 32 µM.

And the IC50 [2]?
The IC50 was 0.94 µM.

What about the IC50 [3] of the same compound?
The IC50 was 20 µM.

With `CNc1nc(NC)nc(NCCCNCCCCCCCCCNCCCN)n1` as the compound, how does the IC50 (Rattus norvegicus) read?
Its IC50 is 135 µM.

What about the Ki (Adenosine transporter 1) of the same compound?
Its Ki is 17 µM.

What about the IC50 [1] of the same compound?
Its IC50 is 23 µM.

And the IC50 [2]?
Its IC50 is 0.94 µM.

And the IC50 [3]?
Its IC50 is 84 µM.

With `CNc1nc(N)nc(NCCCNCCCCCCCCCCCCNCCCN)n1` as the compound, how does the IC50 (Rattus norvegicus) read?
The IC50 was 127 µM.

What about the Ki (Adenosine transporter 1) of the same compound?
The Ki was 0.41 µM.

What about the IC50 [1] of the same compound?
The IC50 was greater than 154 µM.

And the IC50 [2]?
The IC50 was 1.1 µM.

What about the IC50 [3] of the same compound?
The IC50 was greater than 200 µM.

What does the source list for `CC(CNCCCNc1nc(N)nc(N)n1)NCCCNc1nc(N)nc(N)n1` (centres undefined)?
IC50 (Rattus norvegicus): 362 µM; Ki (Adenosine transporter 1): 163 µM; IC50 [1]: > 163 µM; IC50 [2]: > 163 µM; IC50 [3]: > 100 µM

With `CNc1nc(N)nc(NCCCNCCCCCCCCCNCCCNc2nc(N)nc(NC)n2)n1` as the compound, how does the IC50 (Rattus norvegicus) read?
The IC50 was 285 µM.

And the Ki (Adenosine transporter 1)?
The Ki was 0.75 µM.

What about the IC50 [1] of the same compound?
Its IC50 is greater than 135 µM.

And the IC50 [2]?
The IC50 was 16 µM.

And the IC50 [3]?
Its IC50 is 53 µM.

Which results are given for `CNc1nc(NC)nc(NCCCNCCCCCCCCCCCCNCCCNc2nc(NC)nc(NC)n2)n1`?
IC50 (Rattus norvegicus): 143 µM; Ki (Adenosine transporter 1): 3.2 µM; IC50 [1]: 18 µM; IC50 [2]: 2.3 µM; IC50 [3]: 17 µM

Which IC50 (Rattus norvegicus) does the source give for `CNc1nc(CN(CCCNCCCCCCCCCNCCCN(Cc2nc(NC)nc(NC)n2)Cc2nc(NC)nc(NC)n2)Cc2nc(NC)nc(NC)n2)nc(NC)n1` here?
Its IC50 is 177 µM.

And the Ki (Adenosine transporter 1)?
The Ki was 30 µM.

And the IC50 [1]?
The IC50 was 76.8 µM.

What about the IC50 [2] of the same compound?
The IC50 was 0.265 µM.

What about the IC50 [3] of the same compound?
Its IC50 is 0.1 µM.

For `CN(C)c1nc(N)nc(NCCCNCCCCCCCCCNCCCNc2nc(N)nc(N(C)C)n2)n1`, which IC50 (Rattus norvegicus) is on record?
The IC50 was 274 µM.

What about the Ki (Adenosine transporter 1) of the same compound?
The Ki was 10 µM.

And the IC50 [1]?
Its IC50 is greater than 123 µM.

And the IC50 [2]?
Its IC50 is 9.6 µM.

What about the IC50 [3] of the same compound?
The IC50 was 40 µM.

Which Ki (Adenosine transporter 1) does the source give for `CNc1nc(N)nc(NCCCNCCCCCCCCCCCCNCCCNc2nc(N)nc(NC)n2)n1` here?
The Ki was 0.135 µM.

And the IC50 [1]?
The IC50 was 116 µM.

And the IC50 [2]?
Its IC50 is 9.8 µM.

What about the IC50 [3] of the same compound?
Its IC50 is 2 µM.

Which IC50 (Rattus norvegicus) does the source give for `CN(C)c1nc(NCCCNCCCCCCCCCNCCCNc2nc(N(C)C)nc(N(C)C)n2)nc(N(C)C)n1` here?
The IC50 was 37.7 µM.

What about the Ki (Adenosine transporter 1) of the same compound?
The Ki was 29 µM.

What about the IC50 [1] of the same compound?
Its IC50 is 16 µM.

What about the IC50 [2] of the same compound?
The IC50 was 1.2 µM.

And the IC50 [3]?
The IC50 was 32 µM.

What does the source list for `Nc1nc(N)nc(CN(CCCNCCCCCCCCCNCCCN(Cc2nc(N)nc(N)n2)Cc2nc(N)nc(N)n2)Cc2nc(N)nc(N)n2)n1`?
IC50 (Rattus norvegicus): 220 µM; Ki (Adenosine transporter 1): 82 µM; IC50 [1]: > 88 µM; IC50 [2]: 4.02 µM; IC50 [3]: 32 µM

Which results are given for `CNc1nc(CN(CCCNCCCCCCCCCCCCNCCCN(Cc2nc(NC)nc(NC)n2)Cc2nc(NC)nc(NC)n2)Cc2nc(NC)nc(NC)n2)nc(NC)n1`?
IC50 (Rattus norvegicus): 76.6 µM; Ki (Adenosine transporter 1): 2.4 µM; IC50 [1]: > 77 µM; IC50 [2]: 0.18 µM; IC50 [3]: 2.9 µM

With `Nc1nc(N)nc(NCCCNCCCCCCCCCNCCCNc2nc(N)nc(N)n2)n1` as the compound, how does the Ki (Adenosine transporter 1) read?
The Ki was 19 µM.

What about the IC50 [1] of the same compound?
Its IC50 is greater than 140 µM.

And the IC50 [2]?
Its IC50 is 128 µM.

What about the IC50 [3] of the same compound?
The IC50 was greater than 100 µM.

For `Nc1nc(N)nc(NCCCNC2CCCCC2NCCCNc2nc(N)nc(N)n2)n1` (centres undefined), which IC50 (Rattus norvegicus) is on record?
Its IC50 is 338 µM.

What about the Ki (Adenosine transporter 1) of the same compound?
The Ki was 55 µM.

And the IC50 [1]?
The IC50 was greater than 152 µM.

What about the IC50 [2] of the same compound?
The IC50 was greater than 152 µM.

What about the IC50 [3] of the same compound?
The IC50 was greater than 100 µM.

What does the source list for `CN(C)c1nc(N)nc(NCCCNCCCCCCCCCCCCNCCCNc2nc(N)nc(N(C)C)n2)n1`?
IC50 (Rattus norvegicus): 50.9 µM; Ki (Adenosine transporter 1): 0.24 µM; IC50 [1]: 9.7 µM; IC50 [2]: 3.5 µM; IC50 [3]: > 100 µM

Which results are given for `CN(C)c1nc(N)nc(CN(CCCNCCCCCCCCCCCCNCCCN(Cc2nc(N)nc(N(C)C)n2)Cc2nc(N)nc(N(C)C)n2)Cc2nc(N)nc(N(C)C)n2)n1`?
IC50 (Rattus norvegicus): 105 µM; Ki (Adenosine transporter 1): 4.6 µM; IC50 [1]: > 77 µM; IC50 [2]: 0.44 µM; IC50 [3]: 2 µM

Which results are given for `CCCCCCCCCCCCCCCCCCNc1nc(NC)nc(NC)n1`?
IC50 (Rattus norvegicus): 48.2 µM; IC50 [1]: 12 µM; IC50 [2]: 14 µM

Which IC50 (Rattus norvegicus) does the source give for `Nc1nc(N)nc(NCCCNCCCCNCCCNc2nc(N)nc(N)n2)n1` here?
The IC50 was 353 µM.

And the Ki (Adenosine transporter 1)?
Its Ki is 72 µM.

And the IC50 [1]?
The IC50 was greater than 160 µM.

What about the IC50 [2] of the same compound?
The IC50 was 160 µM.

And the IC50 [3]?
Its IC50 is greater than 100 µM.

With `Nc1nc(N)nc(CN(CCCNCCCCCCCCCCCCNCCCN(Cc2nc(N)nc(N)n2)Cc2nc(N)nc(N)n2)Cc2nc(N)nc(N)n2)n1` as the compound, how does the IC50 (Rattus norvegicus) read?
The IC50 was 188 µM.

What about the Ki (Adenosine transporter 1) of the same compound?
Its Ki is 6.7 µM.

And the IC50 [1]?
The IC50 was greater than 85 µM.

And the IC50 [2]?
Its IC50 is 0.57 µM.

And the IC50 [3]?
Its IC50 is 21 µM.
